Measured values published in ChEMBL document CHEMBL3784955, “Development and in Vitro Evaluation of a Microbicide Gel Formulation for a Novel Non-Nucleoside Reverse Transcriptase Inhibitor Belonging to the N-Dihydroalkyloxybenzyloxopyrimidines (N-DABOs) Family” (J Med Chem, 2016).
The source made the active and inactive calls. No cut-off for these calls is given here.

Legend:
[1] = system: Human immunodeficiency virus 1; experiment: Antiviral activity against HIV1 NL4.3 expressing reverse transcriptase K103N mutant infected in human TZM-bl cells incubated for 30 mins prior to infection measured after 48 hrs by luciferase assay; type: functional, organism-based; conditions: Human immunodeficiency virus 1, NL4.3, TZM-bl
Method in brief: (§1)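 TZM-bl cells (10,000/well at 10⁵ cells/mL, medium with 30 μg/mL DEAE dextran) preincubated 30 min at 37 °C, 5% CO₂ with serial compound dilutions. Then 200 TCID₅₀ mutant HIV-1 added per well. After 48 h, luciferase read. Triplicate wells, at least two independent experiments. % inhibition versus untreated controls fitted by nonlinear regression to give EC₅₀.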

[2] = system: Human immunodeficiency virus 1; experiment: Antiviral activity against HIV1 NL4.3 infected in human TZM-bl cells incubated for 30 mins prior to infection measured after 48 hrs by luciferase assay; type: functional, organism-based; conditions: Human immunodeficiency virus 1, NL4.3, TZM-bl
Method in brief: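 TZM-bl cells (10 000/well, 10⁵ cells/mL in medium with 30 μg/mL DEAE dextran) preincubated 30 min at 37 °C, 5% CO₂ with serial compound dilutions; 200 TCID₅₀ HIV-1 WT or mutant virus added, luciferase read after 48 h. Triplicate wells, ≥2 independent experiments; % inhibition vs untreated controls, EC₅₀ by nonlinear regression.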

[3] = system: Human immunodeficiency virus 1; experiment: Antiviral activity against HIV1 NL4.3 expressing reverse transcriptase E138K mutant infected in human TZM-bl cells incubated for 30 mins prior to infection measured after 48 hrs by luciferase assay; type: functional, organism-based; conditions: Human immunodeficiency virus 1, NL4.3, TZM-bl; method in brief: as §1
[4] = system: Human immunodeficiency virus 1; experiment: Antiviral activity against HIV1 NL4.3 expressing reverse transcriptase K101E mutant infected in human TZM-bl cells incubated for 30 mins prior to infection measured after 48 hrs by luciferase assay; type: functional, organism-based; conditions: Human immunodeficiency virus 1, NL4.3, TZM-bl; method in brief: as §1
[5] = Effective permeability of compound at pH 7.4 after 5 hrs by PAMPA; type: ADME; conditions: read-out: Peff
Method in brief: (§2)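 Filter coated with 1% w/v phosphatidylcholine in dodecane; acceptor 50% DMSO in phosphate buffer. 5 h at room temperature with gentle shaking; LC-UV at 280 nm on both sides; Pe calculated in cm/s. Three plates on different days.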

[6] = system: Human immunodeficiency virus 1; experiment: Antiviral activity against HIV1 NL4.3 expressing reverse transcriptase Y181C mutant infected in human TZM-bl cells incubated for 30 mins prior to infection measured after 48 hrs by luciferase assay; type: functional, organism-based; conditions: Human immunodeficiency virus 1, NL4.3, TZM-bl; method in brief: as §1
[7] = system: Human immunodeficiency virus 1; experiment: Antiviral activity against HIV1 NL4.3 expressing reverse transcriptase V106A mutant infected in human TZM-bl cells incubated for 30 mins prior to infection measured after 48 hrs by luciferase assay; type: functional, organism-based; conditions: Human immunodeficiency virus 1, NL4.3, TZM-bl; method in brief: as §1
[8] = Cytotoxicity against human TZM-bl cells assessed as reduction in cell viability after 2 days by WST-1 assay; type: cell-based
Method in brief: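 10 000 TZM-bl cells cultured 48 h with serial compound dilutions; WST-1 added and absorbance at 450 nm read after 90 min. Three replicate wells, ≥2 independent experiments; % viability vs untreated controls, CC₅₀ by nonlinear regression.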

Liver microsome = experiment: Metabolic stability in liver microsomes (unknown origin) assessed as parent compound remaining; type: ADME; conditions: human
[9] = system: Human immunodeficiency virus 1; experiment: Antiviral activity against HIV1 NL4.3 expressing reverse transcriptase V90I mutant infected in human TZM-bl cells incubated for 30 mins prior to infection measured after 48 hrs by luciferase assay; type: functional, organism-based; conditions: Human immunodeficiency virus 1, NL4.3, TZM-bl; method in brief: as §1
[10] = system: Human immunodeficiency virus 1; experiment: Antiviral activity against HIV1 NL4.3 expressing reverse transcriptase L100I mutant infected in human TZM-bl cells incubated for 30 mins prior to infection measured after 48 hrs by luciferase assay; type: functional, organism-based; conditions: Human immunodeficiency virus 1, NL4.3, TZM-bl; method in brief: as §1
[11] = target: Human immunodeficiency virus type 1 reverse transcriptase (Human immunodeficiency virus 1, UniProt Q72547); experiment: Inhibition of recombinant HIV1 His-tagged p66/p51 reverse transcriptase expressed in Escherichia coli assessed as reduction in [3H]dTTP incorporation using poly(rA)-oligo(dT) (12 to 18 bp) as template/primer incubated for 20 mins by scintillation counting method
[12] = Effective permeability of compound at pH 4.2 after 5 hrs by PAMPA; type: ADME; conditions: read-out: Peff; method in brief: as §2
[13] = Chemical stability in pH 4.2 solution assessed as drug recovery using compound gel formulation incubated for 1 month at room temperature under dark condition; type: physicochemical; conditions: pH 4.2 solution (compound gel formulation), read-out: Drug recovery
Method in brief: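 Gel at pH 4.2 (vaginal formulation) with final drug concentration 17 μM stored 1 month at room temperature without light; drug recovery measured, with viscosity and pH monitored.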

[14] = system: Human immunodeficiency virus 1; experiment: Antiviral activity against HIV1 NL4.3 infected in human TZM-bl cells using compound gel formulation stored at room temperature in dark for 1 month incubated for 30 mins with cells prior to infection measured after 48 hrs by luciferase assay; type: functional, organism-based
Method in brief: (§3)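 Gel formulation tested by the free-drug TZM-bl procedure alongside free drug in solution and blank gel: 10 000 cells with 30 μg/mL DEAE dextran, 30 min preincubation at 37 °C, 200 TCID₅₀ virus, luciferase after 48 h. Each concentration in triplicate; EC₅₀ from % inhibition vs untreated controls by nonlinear regression.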

[15] = Cytotoxicity against human TZM-bl cells assessed as reduction in cell viability at 5% gel formulation of compound after 2 days by WST-1 assay; type: cell-based; conditions: 48 h
[16] = system: Human immunodeficiency virus 1; experiment: Antiviral activity against HIV1 NL4.3 infected in human TZM-bl cells using compound gel formulation incubated for 72 hrs by luciferase based transwell assay; type: functional, organism-based; conditions: Human immunodeficiency virus 1, NL4.3, TZM-bl
Method in brief: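 Transwell format, gel reformulated without β-cyclodextrins. TZM-bl cells (4 × 10⁴/apical chamber, 3 μm pore) cultured overnight. 60 TCID₅₀ NL4.3 added apically with gel at 50%, final drug 5000–0.5 nM (tenfold steps); medium in basal compartment. Blank gel used for virus titration. Luciferase read-out; triplicates.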

[17] = Selectivity index, ratio of CC50 for human TZM-bl cells to EC50 for HIV1 NL4.3 infected in human TZM-bl cells; type: toxicity, cell-based; conditions: read-out: Ratio CC50/EC50
Method in brief: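 SI = CC50/EC50 in TZM-bl cells. EC50: 10 000 cells (10⁵/mL, 30 μg/mL DEAE dextran) preincubated 30 min at 37 °C with serial compound dilutions, then infected with 200 TCID50 virus; luciferase read at 48 h. CC50: 10 000 cells given serial dilutions for 48 h; WST-1 absorbance at 450 nm after 90 min. Triplicates, ≥2 experiments; nonlinear regression.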

[18] = system: Human immunodeficiency virus 1; experiment: Antiviral activity against HIV1 NL4.3 infected in human TZM-bl cells using compound gel formulation incubated for 30 mins prior to infection measured after 48 hrs by luciferase assay; type: functional, organism-based; conditions: Human immunodeficiency virus 1, NL4.3, TZM-bl; method in brief: as §3

SMILES | EC50 [1] [nM] | EC50 [2] [nM] | EC50 [3] [nM] | EC50 [4] [nM] | Papp at 5 h [5] [×10⁻⁶ cm/s] | EC50 [6] [nM] | EC50 [7] [nM] | CC50 at 48 h [8] [nM] | Stability (Liver microsome) [%] | EC50 [9] [nM] | EC50 [10] [nM] | IC50 [11] [nM] | Papp at 5 h [12] [×10⁻⁶ cm/s] | remaining at 730.5 h [13] [%] | Activity [14] | Activity [15] | EC50 [16] [nM] | selectivity ratio [17] | EC50 [18] [nM]
Cc1c(C(C)c2c(Cl)cccc2Cl)nc(N(C)Cc2ccc(N3CCN(C)CC3)cc2)[nH]c1=O (stereo not drawn) | 1040 | 29 | 103 | 294 | 0.91 | 627 | 6.3 | > 10000 | 99 |  |  |  |  |  |  |  |  |  | 
Cc1c(C(C)c2c(F)cccc2F)nc(N(C)Cc2n[nH]c3ccccc23)[nH]c1=O (stereo not drawn) | > 10000 | 329 | 950 | > 10000 |  | > 10000 |  | > 100000 |  | 687 | > 10000 |  |  |  |  |  |  |  | 
Cc1c(Cc2c(Cl)cccc2Cl)nc(N(C)Cc2ccc(N3CCOCC3)cc2)[nH]c1=O |  | 657 |  |  | 21.9 |  |  | 9900 | 99 |  |  | 90 |  |  |  |  |  |  | 
Cc1c(Cc2c(Cl)cccc2Cl)nc(N(C)Cc2ccc(N3CCN(C)CC3)cc2)[nH]c1=O | 792 | 94 | 274 | > 1000 | 1.37 | 704 | 18 | 3200 | 99 |  |  |  | 0.58 |  |  |  |  |  | 
Cc1c(Cc2c(Cl)cccc2Cl)nc(N(C)Cc2ccc(N3CCNCC3)cc2)[nH]c1=O |  | 110 |  |  |  |  |  | 20700 |  |  |  |  |  |  |  |  |  |  | 
COc1ccc(CN(C)c2nc(C(C)c3c(F)cccc3F)c(C)c(=O)[nH]2)cc1 (stereo not drawn) | 102 | 3.3 | 17 | 31 | 5.54 | 80 |  | 88800 | 99 | 8.7 | 84 |  | 3.78 | 100 | Active | Toxic | 30 | > 10000 | 2.3
Cc1c(Cc2c(Cl)cccc2Cl)nc(N(C)Cc2ccc([N+](=O)[O-])cc2)[nH]c1=O | 367 | 8.6 | 35 | 51 | 10.9 | 201 |  | 19500 | 99 | 13 | 220 | 7.85 | 1.9 |  |  |  |  |  | 
Cc1c(C(C)c2c(F)cccc2F)nc(N(C)Cc2ccc(N3CCN(C)CC3)cc2)[nH]c1=O (stereo not drawn) | 2460 | 7.9 | 42 | 138 |  | 331 |  | 26200 |  | 22 | 1570 |  |  |  |  |  |  |  | 
COc1ccc(C2CC2CSc2nc(C(C)c3c(F)cccc3F)c(C)c(=O)[nH]2)cc1 (stereo not drawn) | 549 | 93 | 246 | 450 |  | 1610 | 56 | 31100 |  |  |  |  |  |  |  |  |  |  | 
